Data as given in ChEMBL document CHEMBL3871280, “Bis(N-amidinohydrazones) and N-(amidino)-N'-aryl-bishydrazones: New classes of antibacterial/antifungal agents” (Bioorg Med Chem, 2017).
Values after ≈ are worked out from the molar mass of the structure shown.

What was measured:
[1] = tested on: Pseudomonas aeruginosa; test: Antibacterial activity against Pseudomonas aeruginosa ATCC 27853; format: functional
[2] = tested on: Bacillus subtilis; test: Antibacterial activity against Bacillus subtilis 168; format: functional; settings: subsp. subtilis str. 168
[3] = tested on: Klebsiella pneumoniae; test: Antibacterial activity against Klebsiella pneumoniae ATCC 27736; format: functional
[4] = tested on: Listeria monocytogenes; test: Antibacterial activity against Listeria monocytogenes ATCC 19115; format: functional
[5] = tested on: Escherichia coli; test: Antibacterial activity against Escherichia coli MC1061; format: functional
Summary of the method: (§1)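 Values were set in μM and converted to μg/mL for presentation. Amikacin, ampicillin and ofloxacin served as positive controls.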

[6] = tested on: Staphylococcus aureus; test: Antibacterial activity against methicillin-resistant Staphylococcus aureus; format: functional; summary of the method: as §1
[7] = tested on: Enterococcus; test: Antibacterial activity against vancomycin-resistant Enterococcus; format: functional; summary of the method: as §1
[8] = Antibacterial activity against Salmonella enterica ATCC 14028; format: functional
[9] = tested on: Enterobacter cloacae; test: Antibacterial activity against Enterobacter cloacae ATCC 13047; format: functional; settings: subsp. cloacae ATCC 13047
[10] = tested on: Mycolicibacterium smegmatis; test: Antimycobacterial activity against Mycobacterium smegmatis MC2 155; format: functional; settings: str. MC2 155; summary of the method: as §1
[11] = tested on: Acinetobacter baumannii; test: Antibacterial activity against Acinetobacter baumannii ATCC 19606; format: functional
[12] = tested on: Candida albicans; test: Antifungal activity against Candida albicans ATCC 1003; format: functional
[13] = Cytotoxicity against human BEAS2B cells assessed as reduction in cell survival; format: toxicity, cell-based; settings: beas-2b
[14] = Cytotoxicity against human A549 cells assessed as reduction in cell survival; format: toxicity, cell-based
[15] = Antifungal activity against fluconazole/itraconazole/voriconazole-resistant Candida albicans ATCC 64124; format: functional
[16] = Antifungal activity against fluconazole/itraconazole/voriconazole-resistant Candida albicans ATCC 90819; format: functional
[17] = Antifungal activity against fluconazole/itraconazole/voriconazole-susceptible Candida albicans ATCC 2310; format: functional
[18] = Antifungal activity against fluconazole/itraconazole/voriconazole-resistant Candida albicans ATCC 10231; format: functional
[19] = Antifungal activity against fluconazole/itraconazole/voriconazole-susceptible Candida albicans ATCC 2876; format: functional
[20] = Antifungal activity against fluconazole/itraconazole/voriconazole-resistant Candida albicans ATCC 1237; format: functional

| Structure (SMILES) | MIC [1] [µM] | MIC [2] [µM] | MIC [3] [µM] | MIC [4] [µM] | MIC [5] [µM] | MIC [6] [µM] | MIC [7] [µM] | MIC [8] [µM] | MIC [9] [µM] | MIC [10] [µM] | MIC [11] [µM] | MIC [12] [µM] | IC50 [13] [µg/mL] | IC50 [14] [µg/mL] | MIC [15] [µM] | MIC [16] [µM] | MIC [17] [µM] | MIC [18] [µM] | MIC [19] [µM] | MIC [20] [µM] |
| --- | --- | --- | --- | --- | --- | --- | --- | --- | --- | --- | --- | --- | --- | --- | --- | --- | --- | --- | --- | --- |
| CC1(C)S[C@@H]2[C@H](NC(=O)[C@H](N)c3ccccc3)C(=O)N2[C@H]1C(=O)O [AMPICILLIN] | > 250 | > 250 | > 250 | 250 (≈ 87.4 µg/mL) | > 250 | 250 (≈ 87.4 µg/mL) | 250 (≈ 87.4 µg/mL) | 250 (≈ 87.4 µg/mL) | > 250 | > 250 | > 250 |  |  |  |  |  |  |  |  |  |
| Cl.N=C(N)N/N=C/c1ccc(-c2ccc(/C=N/Nc3ccc(F)cc3F)cc2)cc1 | > 500 | > 500 | > 500 | 2 to 3.9 | > 500 | 3.9 | 3.9 | > 500 | > 500 | 2 to 3.9 | > 500 | 4.5 | 5.8 | 4.8 | 9.1 | 18.2 | 9.1 | 2.3 | 9.1 | 9.1 |
| C/C(=N\NC(=N)N)c1cccc(/C(C)=N/NC(=N)N)c1.Cl.Cl | 500 | 250 | > 500 | 250 | > 500 | > 500 | 125 | 62.5 to 250 | > 500 | 15.6 | > 500 | > 90.1 | 33 | 31.2 | > 90.1 | > 90.1 | 90.1 | > 90.1 | 22.5 | 90.1 |
| CC1COc2c(N3CCN(C)CC3)c(F)cc3c(=O)c(C(=O)O)cn1c23 (stereo not given) [OFLOXACIN] | 3.9 (≈ 1.41 µg/mL) | ≤ 0.5 | 15.6 to 31.3 (≈ 5.64 to 11.3 µg/mL) | 1 (≈ 0.361 µg/mL) | 3.9 to 7.8 (≈ 1.41 to 2.82 µg/mL) | 1 (≈ 0.361 µg/mL) | 7.8 (≈ 2.82 µg/mL) | 15.6 to 31.3 (≈ 5.64 to 11.3 µg/mL) | ≤ 0.5 | 15.6 (≈ 5.64 µg/mL) | ≤ 0.5 |  |  |  |  |  |  |  |  |  |
| C/C(=N\NC(=N)N)c1ccc(Cc2ccc(/C(C)=N/NC(=N)N)cc2)cc1.Cl.Cl | > 500 | > 500 | > 500 | 3.9 | > 500 | 3.9 | 2 | > 500 | > 500 | 2 | > 500 | 17.8 | 2.9 | 4.3 | 17.8 | 17.8 | 17.8 | 17.8 | 8.9 | 17.8 |
| C/C(=N\NC(=N)N)c1ccc(Oc2ccc(/C(C)=N/NC(=N)N)cc2)cc1.Cl.Cl | 62.5 | 125 | 62.5 | 62.5 | 125 | 125 | 3.9 | 125 | 250 | 125 to 250 | 62.5 | 17.8 | 2.9 | 3.9 | 17.8 | 17.8 | 17.8 | 17.8 | 8.9 | 17.8 |
| Cl.N=C(N)N/N=C/c1ccc(-c2ccc(/C=N/Nc3ccccc3Br)cc2)cc1 | > 500 | > 500 | > 500 | 2 | > 500 | 2 | 2 | > 500 | > 500 | 3.9 | > 500 | 4.1 | 3.4 | 6.7 | 8.3 | 8.3 | 8.3 | 4.1 | 8.3 | 8.3 |
| N=C(N)N/N=C/c1ccc(-c2ccc(/C=N/Nc3ccc(Cl)cc3Cl)cc2)cc1 | > 500 | > 500 | > 500 | 7.8 (≈ 3.32 µg/mL) | > 500 | 7.8 (≈ 3.32 µg/mL) | 7.8 (≈ 3.32 µg/mL) | > 500 | > 500 | 3.9 (≈ 1.66 µg/mL) | > 500 | 16.8 (≈ 7.15 µg/mL) |  |  | 67.8 (≈ 28.8 µg/mL) | 67.8 (≈ 28.8 µg/mL) | 16.8 (≈ 7.15 µg/mL) | 16.8 (≈ 7.15 µg/mL) | 33.8 (≈ 14.4 µg/mL) | 33.8 (≈ 14.4 µg/mL) |
| C[C@@H]1[C@H](O)[C@@H](C)/C=C/C=C/C=C/C=C/C=C/C=C/C=C/[C@H](O[C@@H]2O[C@H](C)[C@@H](O)[C@H](N)[C@@H]2O)C[C@@H]2O[C@](O)(C[C@@H](O)C[C@@H](O)[C@H](O)CC[C@@H](O)C[C@@H](O)CC(=O)O[C@H]1C)C[C@H](O)[C@H]2C(=O)O [AMPHOTERICIN B] |  |  |  |  |  |  |  |  |  |  |  |  | 17.7 (≈ 19.2 µM) | 18.2 (≈ 19.7 µM) | 2.1 to 4.2 (≈ 1.94 to 3.88 µg/mL) |  |  |  |  |  |
| NCC[C@H](O)C(=O)N[C@@H]1C[C@H](N)[C@@H](O[C@H]2O[C@H](CN)[C@@H](O)[C@H](O)[C@H]2O)[C@H](O)[C@H]1O[C@H]1O[C@H](CO)[C@@H](O)[C@H](N)[C@H]1O [AMIKACIN] | 62.5 (≈ 36.6 µg/mL) | 3.9 to 15.6 (≈ 2.28 to 9.14 µg/mL) | 31.3 (≈ 18.3 µg/mL) | 3.9 (≈ 2.28 µg/mL) | 31.3 (≈ 18.3 µg/mL) | 31.3 (≈ 18.3 µg/mL) | 125 (≈ 73.2 µg/mL) | 3.9 to 7.8 (≈ 2.28 to 4.57 µg/mL) | 62.5 (≈ 36.6 µg/mL) | 15.6 (≈ 9.14 µg/mL) | 31.3 (≈ 18.3 µg/mL) |  |  |  |  |  |  |  |  |  |
| C/C(=N\NC(=N)N)c1ccc(-c2ccc(/C(C)=N/Nc3ccccc3Cl)cc2)cc1 | 500 (≈ 209 µg/mL) | 62.5 to 125 (≈ 26.2 to 52.4 µg/mL) | 62.5 to 125 (≈ 26.2 to 52.4 µg/mL) | 62.5 to 125 (≈ 26.2 to 52.4 µg/mL) | 500 (≈ 209 µg/mL) | 125 (≈ 52.4 µg/mL) | 3.9 (≈ 1.63 µg/mL) | 62.5 to 125 (≈ 26.2 to 52.4 µg/mL) | 500 (≈ 209 µg/mL) | 500 (≈ 209 µg/mL) | 62.5 (≈ 26.2 µg/mL) | 34.3 (≈ 14.4 µg/mL) |  |  | 68.7 (≈ 28.8 µg/mL) | 34.3 (≈ 14.4 µg/mL) | 34.3 (≈ 14.4 µg/mL) | 34.3 (≈ 14.4 µg/mL) | 34.3 (≈ 14.4 µg/mL) | 34.3 (≈ 14.4 µg/mL) |
| C/C(=N\NC(=N)N)c1ccc(/C(C)=N/NC(=N)N)cc1 | 250 (≈ 68.6 µg/mL) | 250 (≈ 68.6 µg/mL) | 500 (≈ 137 µg/mL) | 250 (≈ 68.6 µg/mL) | > 500 | > 500 | 125 (≈ 34.3 µg/mL) | 250 to 500 (≈ 68.6 to 137 µg/mL) | > 500 | > 500 | 500 (≈ 137 µg/mL) | > 90.1 |  |  | 90.1 (≈ 24.7 µg/mL) | > 90.1 | > 90.1 | > 90.1 | > 90.1 | > 90.1 |
